{"source": "ChEMBL document CHEMBL1146882", "about": "“Hepatoprotective activity of Schouwia thebica webb” (2006)", "key": {"Rattus norvegicus [1]": {"tested_on": "Rattus norvegicus", "assay": "Albumin level in Sprague-Dawley rat serum at 100 mg/kg, po", "assay_type": "functional", "how_it_was_run": "(§1)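 Male Sprague–Dawley rats (180-200 g), 5 per group, dosed orally once daily for 5 successive days. Twenty-four hours after the last dose, each rat received a single oral dose of 50% CCl4 in corn oil (2.5 ml/kg). Comparison groups were corn oil alone and CCl4 alone. Two days later, blood was taken from the orbital plexus, and serum was separated by centrifugation at 3000 rpm for 15 min for the assays.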"}, "Rattus norvegicus [2]": {"tested_on": "Rattus norvegicus", "assay": "Aspartate aminotransferase activity in Sprague-Dawley rat serum at 100 mg/kg, po", "assay_type": "functional", "how_it_was_run": "as §1"}, "Rattus norvegicus [3]": {"tested_on": "Rattus norvegicus", "assay": "Cholesterol level in Sprague-Dawley rat serum at 100 mg/kg, po", "assay_type": "functional", "how_it_was_run": "as §1"}, "Rattus norvegicus [4]": {"tested_on": "Rattus norvegicus", "assay": "Triglyceride level in Sprague-Dawley rat serum at 100 mg/kg, po", "assay_type": "functional", "how_it_was_run": "as §1"}, "Rattus norvegicus [5]": {"tested_on": "Rattus norvegicus", "assay": "Alanine aminotransferase activity in Sprague-Dawley rat serum at 100 mg/kg, po", "assay_type": "functional", "how_it_was_run": "as §1"}, "Rattus norvegicus [6]": {"tested_on": "Rattus norvegicus", "assay": "Glucose level in Sprague-Dawley rat serum at 100 mg/kg, po", "assay_type": "functional", "how_it_was_run": "as §1"}, "Rattus norvegicus [7]": {"tested_on": "Rattus norvegicus", "assay": "Total bilirubin level in Sprague-Dawley rat serum at 100 mg/kg, po", "assay_type": "functional", "how_it_was_run": "as §1"}, "Rattus norvegicus [8]": {"tested_on": "Rattus norvegicus", "assay": "Gamma-glutamyl transferase activity in Sprague-Dawley rat serum at 100 mg/kg, po", "assay_type": "functional", "how_it_was_run": "as §1"}, "Rattus norvegicus [9]": {"tested_on": "Rattus norvegicus", "assay": "Total protein level in Sprague-Dawley rat serum at 100 mg/kg, po", "assay_type": "functional", "how_it_was_run": "as §1"}, "Rattus norvegicus [10]": {"tested_on": "Rattus norvegicus", "assay": "Aspartate aminotransferase activity in Sprague-Dawley rat serum at 25 mg/kg, po", "assay_type": "functional, organism-based", "set-up": "dose 25 mg/kg", "how_it_was_run": "as §1"}, "Rattus norvegicus [11]": {"tested_on": "Rattus norvegicus", "assay": "Albumin level in Sprague-Dawley rat serum at 25 mg/kg, po", "assay_type": "functional, organism-based", "set-up": "dose 25 mg/kg", "how_it_was_run": "as §1"}, "Rattus norvegicus [12]": {"tested_on": "Rattus norvegicus", "assay": "Total bilirubin level in Sprague-Dawley rat serum at 25 mg/kg, po", "assay_type": "functional, organism-based", "set-up": "dose 25 mg/kg", "how_it_was_run": "as §1"}, "Rattus norvegicus [13]": {"tested_on": "Rattus norvegicus", "assay": "Cholesterol level in Sprague-Dawley rat serum at 25 mg/kg, po", "assay_type": "functional, organism-based", "set-up": "dose 25 mg/kg", "how_it_was_run": "as §1"}, "Rattus norvegicus [14]": {"tested_on": "Rattus norvegicus", "assay": "Triglyceride level in Sprague-Dawley rat serum at 25 mg/kg, po", "assay_type": "functional, organism-based", "set-up": "dose 25 mg/kg", "how_it_was_run": "as §1"}, "Rattus norvegicus [15]": {"tested_on": "Rattus norvegicus", "assay": "Gamma-glutamyl transferase activity in Sprague-Dawley rat serum at 25 mg/kg, po", "assay_type": "functional, organism-based", "set-up": "dose 25 mg/kg", "how_it_was_run": "as §1"}, "Rattus norvegicus [16]": {"tested_on": "Rattus norvegicus", "assay": "Alanine aminotransferase activity in Sprague-Dawley rat serum at 25 mg/kg, po", "assay_type": "functional, organism-based", "set-up": "dose 25 mg/kg", "how_it_was_run": "as §1"}, "Rattus norvegicus [17]": {"tested_on": "Rattus norvegicus", "assay": "Total protein level in Sprague-Dawley rat serum at 25 mg/kg, po", "assay_type": "functional, organism-based", "set-up": "dose 25 mg/kg", "how_it_was_run": "as §1"}, "Rattus norvegicus [18]": {"tested_on": "Rattus norvegicus", "assay": "Glucose level in Sprague-Dawley rat serum at 25 mg/kg, po", "assay_type": "functional, organism-based", "set-up": "dose 25 mg/kg", "how_it_was_run": "as §1"}}, "data": [{"compound": "COc1cc(-c2cc(=O)c3c(O)cc(OC4O[C@H](CO)[C@@H](O)[C@@H]4OC4OC[C@@H](O)[C@H](O)[C@H]4O)cc3o2)ccc1O", "note": "(some centres not stated)", "values": [{"measurement": "Activity", "setting": "Rattus norvegicus [1]", "result": 3.07, "unit": "g/dL"}, {"measurement": "Activity", "setting": "Rattus norvegicus [2]", "result": 61.64, "unit": "U/L"}, {"measurement": "Activity", "setting": "Rattus norvegicus [3]", "result": 88.34, "unit": "mg/dL"}, {"measurement": "Activity", "setting": "Rattus norvegicus [4]", "result": 177.22, "unit": "mg/dL"}, {"measurement": "Activity", "setting": "Rattus norvegicus [5]", "result": 68.43, "unit": "U/L"}, {"measurement": "Activity", "setting": "Rattus norvegicus [6]", "result": 163.36, "unit": "mg/dL"}, {"measurement": "Activity", "setting": "Rattus norvegicus [7]", "result": 0.33, "unit": "mg/dL"}, {"measurement": "Activity", "setting": "Rattus norvegicus [8]", "result": 12.03, "unit": "U/L"}, {"measurement": "Activity", "setting": "Rattus norvegicus [9]", "result": 5.67, "unit": "g/dL"}]}, {"compound": "COc1cc(-c2cc(=O)c3c(O)cc(O)cc3o2)ccc1O", "note": "[CHRYSOERIOL]", "values": [{"measurement": "Activity", "setting": "Rattus norvegicus [1]", "result": 3.05, "unit": "g/dL"}, {"measurement": "Activity", "setting": "Rattus norvegicus [2]", "result": 62.65, "unit": "U/L"}, {"measurement": "Activity", "setting": "Rattus norvegicus [3]", "result": 88.37, "unit": "mg/dL"}, {"measurement": "Activity", "setting": "Rattus norvegicus [4]", "result": 176.21, "unit": "mg/dL"}, {"measurement": "Activity", "setting": "Rattus norvegicus [5]", "result": 69.42, "unit": "U/L"}, {"measurement": "Activity", "setting": "Rattus norvegicus [6]", "result": 165.36, "unit": "mg/dL"}, {"measurement": "Activity", "setting": "Rattus norvegicus [7]", "result": 0.33, "unit": "mg/dL"}, {"measurement": "Activity", "setting": "Rattus norvegicus [8]", "result": 12.05, "unit": "U/L"}, {"measurement": "Activity", "setting": "Rattus norvegicus [9]", "result": 5.61, "unit": "g/dL"}]}, {"compound": "SILYMARIN", "values": [{"measurement": "Activity", "setting": "Rattus norvegicus [10]", "result": 56.6, "unit": "U/L"}, {"measurement": "Activity", "setting": "Rattus norvegicus [11]", "result": 3.1, "unit": "g/dL"}, {"measurement": "Activity", "setting": "Rattus norvegicus [12]", "result": 0.38, "unit": "mg/dL"}, {"measurement": "Activity", "setting": "Rattus norvegicus [13]", "result": 80.9, "unit": "mg/dL"}, {"measurement": "Activity", "setting": "Rattus norvegicus [14]", "result": 171, "unit": "mg/dL"}, {"measurement": "Activity", "setting": "Rattus norvegicus [15]", "result": 10.5, "unit": "U/L"}, {"measurement": "Activity", "setting": "Rattus norvegicus [16]", "result": 65.2, "unit": "U/L"}, {"measurement": "Activity", "setting": "Rattus norvegicus [17]", "result": 6.1, "unit": "g/dL"}, {"measurement": "Activity", "setting": "Rattus norvegicus [18]", "result": 141, "unit": "mg/dL"}]}]}
